Experimental data taken from ChEMBL document CHEMBL4665829, “Synthesis, Structure-Activity Relationship, and Antimalarial Efficacy of 6-Chloro-2-arylvinylquinolines” (J Med Chem, 2020).
Activity calls are given as the source filed them. The calls are words filed in the database; no cut-off is given here.

Columns and labels:
Plasmodium falciparum [1] = assay: Antiplasmodial activity against chloroquine-sensitive Plasmodium falciparum 3D7 infected in human erythrocytes assessed as reduction in microbial growth after 72 hrs by SYBR green I staining based fluorescence assay; assay type: functional, organism-based; conditions: for Activity: Erythrocyte; for EC50: 3D7, Erythrocyte
Summary of the method: (§1)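 SYBR Green I assay: twofold serial dilutions on P. falciparum cultures at 1% parasitemia, 1% hematocrit, 37 °C, 5% CO₂, 72 h, max 0.1% DMSO. DMSO and CQ as growth and inhibition controls. Plates frozen at −80 °C, thawed, lysed in Tris/saponin/EDTA/Triton buffer with 0.01% SYBR Green I, 1 h dark at room temperature. Fluorescence read at 485 ex/530 em. EC50 by nonlinear dose–response fit.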

Plasmodium falciparum [2] = assay: Antiplasmodial activity against chloroquine-resistant Plasmodium falciparum Dd2 infected in human erythrocytes assessed as reduction in microbial growth after 72 hrs by SYBR green I staining based fluorescence assay; assay type: functional, organism-based; conditions: Dd2, Erythrocyte; summary of the method: as §1
[3] = Resistant index, ratio of EC50 for antiplasmodial activity against chloroquine-resistant Plasmodium falciparum Dd2 to antiplasmodial activity against chloroquine-sensitive Plasmodium falciparum 3D7; assay type: functional
[4] = Stability of compound in mouse liver microsomes assessed as parent compound remaining at 1 uM after 60 mins in presence of NADPH by LC-MS analysis; assay type: ADME, Microsome; conditions: 1 h
Summary of the method: (§2)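 Mouse liver microsomes (0.5 mg/mL final protein) in 0.1 M phosphate, pH 7.4, with compound at 1 μM, 37 °C with shaking. Aliquots were quenched in cold acetonitrile and centrifuged; LC–MS gave parent peak area at 60 min relative to 0 min.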

[5] = Intrinsic clearance in mouse liver microsomes assessed as parent compound at 1 uM after 60 mins in presence of NADPH by LC-MS analysis; assay type: ADME, Microsome; summary of the method: as §2
[6] = Selectivity index, ratio of EC50 for cytotoxicity against human HepG2 cells to antiplasmodial activity against chloroquine-resistant Plasmodium falciparum Dd2; assay type: toxicity, cell-based; conditions: read-out: Ratio EC50
HepG2 = assay: Cytotoxicity against human HepG2 cells assessed as reduction in cell viability after 48 hrs by MTS assay; assay type: cell-based; conditions: HepG2, 48 h
Summary of the method: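 HepG2 cells were seeded at 2250 per well and grown 24 h at 37 °C, 5% CO₂. Serial dilutions starting at 25 μM were added for a further 48 h. MTS was then added for 3 h at 37 °C and absorbance read at 490 nm. EC₅₀ came from nonlinear dose–response fits.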

[7] = Half life in mouse liver microsomes at 1 uM after 60 mins in presence of NADPH by LC-MS analysis; assay type: ADME, Microsome; conditions: 1 h; summary of the method: as §2
Hemozoin = assay: Inhibition of beta-hematin formation at 12.5 to 200 uM after 16 hrs by inverted microscopic analysis; conditions: dose microM 12.5-200, time 16.0 hrs
Summary of the method: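 Hemin (2 mM stock in 0.1 M NaOH; 100 μM final), propionate buffer pH 5.2 and sonicated phosphatidylcholine were incubated with a compound concentration series for 16 h at 37 °C with gentle shaking. Crystals were imaged by inverted microscope before quenching with 7.5% SDS in bicarbonate, pH 9.1. Free hemin was measured at 405 nm against a 0–16 μM calibration. Three independent experiments.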

Plasmodium falciparum [8] = assay: Antiplasmodial activity against synchronous gametocyte late stage of Plasmodium falciparum 3D7 harboring luc7 incubated for 72 hrs by ONE-Glo luciferase assay; assay type: functional, organism-based; conditions: 3D7, 72 h
Summary of the method: (§3)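 Gametocytes of P. falciparum 3D7 luc7 induced by nutrient starvation, cultured in heparin medium to remove asexual stages, Percoll-purified as early (II–III) or late (IV–V) stage. 50,000 gametocytes/well exposed 72 h to a 19-point gradient, 0.038 nM–10 μM. ONE-Glo luciferase read after 5 min. EC50 by nonlinear curve fit; three experiments.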

Plasmodium falciparum [9] = assay: Antiplasmodial activity against synchronous gametocyte early stage of Plasmodium falciparum 3D7 harboring luc7 incubated for 72 hrs by ONE-Glo luciferase assay; assay type: functional, organism-based; conditions: 3D7, 72 h; summary of the method: as §3

SMILES	EC50 (Plasmodium falciparum [2]) [nM]	Ratio EC50 [3]	EC50 (Plasmodium falciparum [1]) [nM]	also measured
Fc1cc(F)c(/C=C/c2cc(NCCCCN3CCOCC3)c3cc(Cl)ccc3n2)cc1F	197			Activity (Plasmodium falciparum [1]): Active
COc1ccc2nc(/C=C/c3ccccc3)cc(NCCN(C)C)c2c1	41.2	> 1.3		Activity (Plasmodium falciparum [1]): Active
Clc1ccc2nc(/C=C/c3ccncc3)cc(Nc3ccc(N4CCCCC4)cc3)c2c1	793		155	
FC(F)(F)c1ccc(/C=C/c2cc(NCCCCN3CCOCC3)c3cc(Cl)ccc3n2)cc1	30.7	0.4	73.8	Stabilty [4]: 52.7%; CLH [5]: 21.4 µL/min/mg; selectivity ratio [6]: 332; EC50 (HepG2): 10200 nM; t1/2 [7]: 64.9 min
COc1ccc2nc(/C=C/c3ccc(OC)c(OC)c3)cc(NCCN(C)C)c2c1	187	> 1.3		Activity (Plasmodium falciparum [1]): Active
CN(C)CCNc1cc(/C=C/c2cc3ccccc3[nH]2)nc2ccc(Cl)cc12	95.9	> 1.3		
Fc1ccc(/C=C/c2cc(NCCCCN3CCOCC3)c3cc(Cl)ccc3n2)cc1	2.4	0.3	6.9	Stabilty [4]: 15.4%; CLH [5]: 62.4 µL/min/mg; selectivity ratio [6]: 1480; EC50 (HepG2): 3550 nM; t1/2 [7]: 22.2 min
CN(C)CCNc1cc(/C=C/c2cncnc2)nc2ccc(Cl)cc12	155	> 1.3		
CN(C)CCNc1cc(/C=C/c2cccc(F)c2)nc2ccc(Cl)cc12	5.9	0.3	23	Stabilty [4]: 38.2%; CLH [5]: 32.1 µL/min/mg; selectivity ratio [6]: 810; EC50 (HepG2): 4780 nM; t1/2 [7]: 43.2 min
Clc1ccc2nc(/C=C/c3ccncc3)cc(N3CCN(c4ccccn4)CC3)c2c1	2570		155	
CN(C)CCNc1cc(/C=C/c2cccc3ccccc23)nc2ccc(Cl)cc12	373	> 1.3		
CN(C)CCNc1cc(/C=C/c2ccc(N(C)C)cc2)nc2ccc(Cl)cc12	88.3	> 1.3		
CN(C)CCNc1cc(/C=C/c2ccccc2F)nc2ccc(Cl)cc12	26	0.5	55.9	selectivity ratio [6]: 186; EC50 (HepG2): 4830 nM
Fc1ccc(/C=C/c2cc(NCCN3CCOCC3)c3cc(Cl)ccc3n2)cc1	24.2	0.6	41.8	selectivity ratio [6]: 711; EC50 (HepG2): 17200 nM
COc1ccc2nc(/C=C/c3cc(OC)c(OC)c(OC)c3)cc(NCCN(C)C)c2c1	74.2	> 1.3		Activity (Plasmodium falciparum [1]): Active
Clc1ccc2nc(/C=C/c3ccncc3)cc(NCCCCN3CCOCC3)c2c1	9.9	0.5	20.8	Stabilty [4]: 5.6%; CLH [5]: 96.2 µL/min/mg; selectivity ratio [6]: 561; EC50 (HepG2): 5670 nM; t1/2 [7]: 14.4 min
Fc1ccc(/C=C/c2cc(N3CCC(N4CCCCC4)CC3)c3cc(Cl)ccc3n2)cc1	487		155	
Fc1ccc(/C=C/c2cc(N3CCN(c4ccccn4)CC3)c3cc(Cl)ccc3n2)cc1	3300		155	
COc1ccc2nc(/C=C/c3cc(NCCN(C)C)c4cc(Cl)ccc4n3)ccc2c1	281	> 1.3		
CN(C)CCNc1cc(/C=C/c2ccncc2)nc2ccc(Cl)cc12	28.8	0.5	56.6	Stabilty [4]: 15.5%; CLH [5]: 62.2 µL/min/mg; selectivity ratio [6]: 212; EC50 (HepG2): 6110 nM; t1/2 [7]: 22.3 min
CN(C)CCNc1cc(/C=C/c2ccco2)nc2ccc(F)cc12	82.6			
CN(C)CCNc1cc(/C=C/c2cccs2)nc2ccc(F)cc12	111			
Fc1ccc(/C=C/c2cc(NCCCCN3CCOCC3)c3cc(Cl)ccc3n2)c(F)c1	72.6			
Fc1ccc(/C=C/c2cc(Nc3ccc(N4CCCCC4)cc3)c3cc(Cl)ccc3n2)cc1	667		155	
Fc1ccc(/C=C/c2cc(NCc3ccccn3)c3cc(Cl)ccc3n2)cc1	156	0.6	248	Stabilty [4]: 52.9%; CLH [5]: 21.2 µL/min/mg; selectivity ratio [6]: 127; EC50 (HepG2): 19800 nM; t1/2 [7]: 65.3 min
CN(C)CCNc1cc(/C=C/c2ccccn2)nc2ccc(Cl)cc12	67.5			
COc1ccc(/C=C/c2cc(NCCN(C)C)c3cc(Cl)ccc3n2)cc1	34.8			

SMILES	EC50 (Plasmodium falciparum [2]) [nM]	Ratio EC50 [3]	EC50 (Plasmodium falciparum [1]) [nM]	also measured
CN1CCN(CCCCNc2cc(/C=C/c3ccccc3)nc3ccc(Cl)cc23)CC1	58.9			
COc1ccc2nc(/C=C/c3cccnc3)cc(NCCN(C)C)c2c1	71			
CN(C)CCNc1cc(/C=C/c2ccco2)nc2ccc(Cl)cc12	37			
Clc1ccc2nc(/C=C/c3ccncc3)cc(NCCN3CCCC3)c2c1	67.7			
COc1ccc2nc(CCc3ccncc3)cc(NCCN(C)C)c2c1	709			
Fc1ccc(/C=C/c2cc(NCCCN3CCOCC3)c3cc(Cl)ccc3n2)cc1	40.8			
CCN(CC)CCCC(C)Nc1ccnc2cc(Cl)ccc12 (centres undefined) [CHLOROQUINE]	174		17.8	inhibition (Hemozoin): Active; EC50 (HepG2): 10400 nM
Fc1ccc(/C=C/c2cc(NCCCCN3CCOCC3)c3cc(Cl)ccc3n2)cc1F	25.5	0.9	27.6	Stabilty [4]: 19.9%; CLH [5]: 53.7 µL/min/mg; selectivity ratio [6]: 241; EC50 (HepG2): 10400 nM; t1/2 [7]: 25.8 min
Fc1cccnc1/C=C/c1cc(NCCCCN2CCOCC2)c2cc(Cl)ccc2n1	197			Activity (Plasmodium falciparum [1]): Active
COc1ccc2nc(/C=C/c3ccccc3[N+](=O)[O-])cc(NCCN(C)C)c2c1	56.3			
FC(F)(F)c1ccccc1/C=C/c1cc(NCCCCN2CCOCC2)c2cc(Cl)ccc2n1	104			
COc1ccc2nc(/C=C/c3ccccn3)cc(NCCN(C)C)c2c1	1030			
COc1ccc(/C=C/c2cc(NCCN(C)C)c3cc(Cl)ccc3n2)cc1OC	38.9			
COc1cc(/C=C/c2cc(NCCN(C)C)c3cc(Cl)ccc3n2)cc(OC)c1OC	44.4			
CN(C)c1ccc2nc3ccc(N(C)C)cc3[s+]c2c1 [METHYLENE BLUE ANHYDROUS]				EC50 (Plasmodium falciparum [8]): 107 nM; EC50 (Plasmodium falciparum [9]): 74.7 nM
COc1ccc2nc(/C=C/c3ccc([N+](=O)[O-])cc3)cc(NCCN(C)C)c2c1	28.6			
COc1ccc2nc(/C=C/c3ccncc3)cc(NCCN(C)C)c2c1	38.8			
CN1CCN(CCCCNc2cc(/C=C/c3ccncc3)nc3ccc(Cl)cc23)CC1	33.4	0.9	36.1	selectivity ratio [6]: 251; EC50 (HepG2): 8380 nM
CN(C)CCCCNc1cc(/C=C/c2ccc([N+](=O)[O-])cc2)nc2ccc(Cl)cc12	52.5			
Fc1cc(F)cc(/C=C/c2cc(NCCCCN3CCOCC3)c3cc(Cl)ccc3n2)c1	185			
CN(C)CCNc1cc(/C=C/c2ccccc2)nc2ccc(Cl)cc12	22.4			
Fc1ccc(/C=C/c2cc(NCCCCN3CCOCC3)c3cc(Cl)ccc3n2)cn1	54.6			Activity (Plasmodium falciparum [1]): Active
CN(C)CCNc1cc(/C=C/C2CCCCC2)nc2ccc(Cl)cc12	394	> 1.3		
CN(C)CCCCNc1cc(/C=C/c2ccc(F)cc2)nc2ccc(Cl)cc12	51.2			
CN(C)CCNc1cc(/C=C/c2ccc(F)cc2)nc2ccc(F)cc12	30.9			
Fc1cc(F)c(F)c(/C=C/c2cc(NCCCCN3CCOCC3)c3cc(Cl)ccc3n2)c1	588			Activity (Plasmodium falciparum [1]): Active
